Screens deposited in PubChem BioAssay by several laboratories.
In the library only some 5.9% were active in any assay of this set; here they are far more common.
H69AR growth 86K: growth inhibitors of human H69AR lung tumor cells; hit rate 6% among 85,000; H69AR lung tumor viability, ATP luminescence, 72 h; active compounds read low; viability, % at 10 µM;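 active means viability at or below 40%; inactive means viability above 40%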;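 further: multidrug resistant small cell line overexpressing MRP-1 efflux transporter; 100% = mean luminescence of untreated control wells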
Fibroblast inh: blocks proliferation of human lung fibroblasts | LL 47 human lung fibroblast viability, ATP luminescence; active compounds read low | viability, % at 10 µM | AID 719 | hit rate 1.1% among 85,000;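 active means viability at or below 50% in the single dose screen; inactive means viability above 50%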;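 further: compound exposure lasted 72 h before the ATP readout; 100% = median luminescence of untreated cell-only wells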
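test system = LL 47 human lung fibroblasts | amount = 1,150 fibroblasts seeded per well | medium = 15% FBS in IMEM | times = overnight cell rest, 72 h compound treatment at 37 °C | measured by = CellTiter-Glo luminescence measuring cellular ATP | read-out = viability percentage against median untreated-cell control | benchmarks = cell-only wells, no compound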
Jurkat tox 60K: cytotoxic compounds reducing Jurkat cell viability | inhibition, % at 4 µM | Jurkat E6.1 viability, ATP luminescence, 48 h | hit rate 1.2% among 56,000;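 active means inhibition above the mean inhibition of all tested compounds plus 3 SD, cut at about 28% in these data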
HUVEC inhibit: human endothelial cell proliferation inhibition; hit rate 1.1% among 86,000; AID 648; HUVEC proliferation, CellTiter-Glo luminescence, 72 h; active compounds read low; viability, % at 10 µM (by protocol);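 active means viability at or below 30%; inactive means viability above 30%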;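 further: 100% = median luminescence of DMSO-only cell control wells on each plate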
MT1-MMP txn act: MT1-MMP promoter transcription activation. HT1080 MT1-MMP promoter luciferase reporter, luminescence, overnight; active compounds read high. activation factor at 10 µM. hit rate 0.16% among 86,000;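 active means activation factor of at least 2 for MT1-MMP transcription at 10 µM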
PTK2B oligo ant: Pyk2 (human) oligomerization antagonism. Q293 cells, Pyk2 FERM NanoBiT luminescence; active compounds read low. z-score (the deposit names both 25 µM and 10 µM). hit rate 0.83% among 99,000. AID 1347419. Q14289;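 active means Z-score of -3 or lower, scaled per plate to the spread of control and sample wells; inactive means z-score above -3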;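 further: negative z-score means lost luminescence so less FERM oligomerization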
Target sequence (Q14289 whole entry, looked up): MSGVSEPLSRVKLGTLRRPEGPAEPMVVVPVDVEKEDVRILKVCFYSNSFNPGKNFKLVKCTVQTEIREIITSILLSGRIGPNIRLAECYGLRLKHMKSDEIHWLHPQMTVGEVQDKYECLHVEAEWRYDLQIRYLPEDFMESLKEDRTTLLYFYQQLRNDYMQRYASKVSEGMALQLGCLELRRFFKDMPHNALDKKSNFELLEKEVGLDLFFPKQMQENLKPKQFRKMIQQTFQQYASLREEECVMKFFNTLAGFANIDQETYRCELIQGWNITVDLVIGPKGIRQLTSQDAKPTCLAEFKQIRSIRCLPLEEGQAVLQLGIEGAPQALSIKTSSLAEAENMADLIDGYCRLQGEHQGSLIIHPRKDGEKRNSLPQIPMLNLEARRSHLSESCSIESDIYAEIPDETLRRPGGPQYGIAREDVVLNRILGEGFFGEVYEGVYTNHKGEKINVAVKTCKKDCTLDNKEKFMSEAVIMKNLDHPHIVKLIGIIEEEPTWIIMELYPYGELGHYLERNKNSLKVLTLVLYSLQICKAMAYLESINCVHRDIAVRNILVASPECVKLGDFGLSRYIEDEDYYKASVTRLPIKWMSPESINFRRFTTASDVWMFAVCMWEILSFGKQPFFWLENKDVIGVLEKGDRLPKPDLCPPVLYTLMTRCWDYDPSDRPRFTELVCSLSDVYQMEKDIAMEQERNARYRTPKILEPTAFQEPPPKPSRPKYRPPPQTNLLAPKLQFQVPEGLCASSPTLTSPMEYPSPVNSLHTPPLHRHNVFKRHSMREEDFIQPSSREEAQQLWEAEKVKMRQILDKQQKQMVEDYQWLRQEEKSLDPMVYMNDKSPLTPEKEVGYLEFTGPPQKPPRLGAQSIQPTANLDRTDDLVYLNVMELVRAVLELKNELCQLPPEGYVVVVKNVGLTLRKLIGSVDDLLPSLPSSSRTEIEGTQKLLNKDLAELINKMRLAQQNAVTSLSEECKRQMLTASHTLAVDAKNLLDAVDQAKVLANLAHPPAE
* hit, by the source's call; . = no result given.

SMILES | H69AR growth 86K | Fibroblast inh | Jurkat tox 60K | HUVEC inhibit | MT1-MMP txn act | PTK2B oligo ant
O=c1cnn(-c2ccccc2)c(-c2ccccc2)c1 | 25* | 74 | . | 74 | 1.1 | 0.02
COc1ccc(Nc2nc(N3CCCC3)c3ccccc3n2)cc1 | 36* | 20* | 19 | 7.7* | 0.8 | -2.7
c1ccc(Nc2nc(-c3cccs3)cs2)nc1 | . | . | 3 | . | 0.8 | -0.12
CC(=O)c1c(O)cc(=O)n(-c2ccccc2)c1-c1cccc2ccccc12 | . | . | . | . | . | -0.07
CCN1CCc2c(C#N)c(NCc3ccccc3)nc(N(CC)CC)c2C1 | 58 | 82 | . | 55 | 1 | -1.1
CCCCOc1ccc(C(=O)Nc2ccncc2)cc1 | 55 | 91 | 91* | 71 | 1.5 | 1.6
Nc1nc(C2CCCN2S(=O)(=O)c2ccc(Cl)cc2)cs1 (centres undefined) | 98 | 102 | 9 | 99 | 1.1 | -3.2*
Cc1ccc(C2NC(=O)NC(O)(C(F)(F)F)C2C(=O)c2cccs2)o1 (centres undefined) | 104 | 98 | -4 | 17* | 1.1 | 0.18
COc1ccc(C(c2c[nH]c3ccccc23)c2c[nH]c3ccccc23)cc1O | 7.2* | 82 | . | 37 | . | .
COCCCNC(=O)c1ccccc1NS(=O)(=O)c1ccc(C)cc1 | 69 | 97 | 4 | 98 | 1.2 | 0.13
O=C(NCc1ccc(Cl)cc1)c1noc2c1CCCC2 | 105 | 99 | 2 | 103 | 1.1 | -0.85
Cn1c(C(=O)NCc2cccs2)cc2c(=O)n(C)c3ccccc3c21 | 40* | 81 | 0 | 69 | 1 | .
N#Cc1c(-c2ccco2)cc(-c2cccnc2)nc1N | 47 | 95 | 0 | 89 | 1 | 1.2
CN1C(=O)/C(=C/c2ccccc2OCc2cccc(F)c2)NC1=S | . | . | . | . | . | 0.44
CCC1Oc2ccc(C)cc2N(CC(=O)N(Cc2ccncc2)Cc2ccco2)C1=O (centres undefined) | 34* | 121 | . | 96 | 1.2 | 0.68
CCOc1ccc(CCNC(=O)C2CCN(S(=O)(=O)N3CCOCC3)CC2)cc1OCC | 86 | 111 | -6 | 102 | 1.2 | 0.86
CCOC(=O)c1c(NC(=O)c2c(Br)cnn2C)c(C#N)nn1-c1ccccc1 | 64 | 92 | . | 90 | 0.9 | -2.2
Cc1cccnc1NC1(C(F)(F)F)N=C(c2ccccc2)NC1=O (centres undefined) | . | . | . | . | . | -0.62
N#Cc1c(NC(=O)c2ccccc2)sc2c1CCC2 | 21* | 84 | . | 55 | . | 0.29
CC(/C=N/N1CCN(c2ccccn2)CC1)=C\c1ccccc1 | . | . | . | . | . | -0.56
CCOC(=O)N1CCN(C(=O)c2cnn3c(C(F)F)cc(-c4ccc(C)cc4)nc23)CC1 | 68 | 90 | -6 | 99 | 1 | -0.44
O=C(O)c1cc2ccc3ccccc3c2oc1=O | 122 | 99 | . | 109 | 0.9 | 2
CCN(CC(O)Cn1c2ccccc2c2ccccc21)S(=O)(=O)c1ccc(C)cc1 (centres undefined) | 27* | 102 | . | 27* | 1.1 | 0.32
Cc1ccc(NC2OC(CO)C(O)C(O)C2O)cc1 (centres undefined) | 89 | 104 | . | 92 | 1 | -0.44
CCOc1cc(-c2cc(-c3ccc(N)cc3)nc(N)c2C#N)ccc1O | 3.6* | 95 | -5 | 66 | 1 | -3.8*
SMILES | H69AR growth 86K | Fibroblast inh | Jurkat tox 60K | HUVEC inhibit | MT1-MMP txn act | PTK2B oligo ant
Cc1ccc2c(c1)c1c3n2CCCNC3CCC1 (centres undefined) | . | . | -2 | . | 1.2 | -0.37
C=CCN1C(=O)C2(NNc3ccccc3O2)c2ccccc21 (centres undefined) | 13* | 76 | . | 23* | 1.2 | 1.7
N#Cc1cc2c(nc1SCC1COc3ccccc3O1)CCC2 (centres undefined) | . | . | -4 | . | 1.9 | -1.5
COc1ccc(S(=O)(=O)N2N=C(C)Oc3ccccc3C2=O)cc1 | 16* | 47* | . | 58 | 0.6 | 0.16
CCOc1ccc(-n2c(N)c(-c3nc4ccccc4[nH]3)sc2=S)cc1 | 22* | 74 | . | 54 | 1.1 | -0.89
c1ccc(Nc2nc(-c3cccnc3)cs2)nc1 | 94 | 98 | 10 | 92 | 1.8 | 0.41
Cc1ccccc1Cn1ccc(NC(=O)CCSc2nc(-c3ccco3)cc(C(F)(F)F)n2)n1 | 91 | 98 | -4 | 76 | 1.2 | -0.96
CCC(=O)N1c2ccccc2-c2nnc(SC)nc2OC1c1ccc(N(C)C)cc1 (centres undefined) | 76 | 103 | 2 | 92 | 1.1 | .
Cc1ccc(C(=O)Nc2sc3c(c2C(=O)NCc2ccco2)CCCC3)cc1 | 11* | 96 | . | 44 | 1.2 | -2.3
COc1ccc(CNC(=O)COC(=O)c2cnccn2)cc1 | 96 | 103 | . | 102 | 1.2 | 0.37
Cc1cc(NC(=O)CSc2nc(CCC3CCCC3)nc3ccccc23)no1 | . | . | -5 | . | 0.9 | -0.48
CCOc1c(Br)cc(C2NS(=O)(=O)N=C3CCCCCN32)cc1OC (centres undefined) | 34* | 85 | 1 | 94 | 1 | 0.14
CC1CC(C)(C)NC(=S)N1CCCC(=O)N1CCN(c2ccccc2F)CC1 (centres undefined) | . | . | . | . | . | 0.29
Cc1cc(C)nc(NC(=O)/C=C/c2ccccc2Cl)n1 | . | . | . | . | . | 0.56
Cc1ccc(-n2ncc3c(=O)n(CC(=O)NCC4CCCO4)cnc32)cc1 (centres undefined) | 96 | 108 | -4 | 88 | 1.3 | 2.2
COc1ccc(C(=O)N(CN2CCCC2=O)c2nccs2)cc1OC | 69 | 102 | -1 | 96 | 1.3 | -0.18
O=C(N/N=C\c1cc(Br)cs1)C1COc2ccccc2O1 (centres undefined) | 27* | 63 | . | 61 | 1.2 | -0.11
CC(=O)Nc1cccc(NC(=O)c2sc3ncn(CC(=O)N4CCCCC4)c(=O)c3c2C)c1 | . | . | -7 | . | 1.1 | 0.63
O=C(Nc1ccc(-c2cn3ccsc3n2)cc1)c1ccc(F)c(S(=O)(=O)N2CCOCC2)c1 | 45 | 82 | 18 | 71 | 1.1 | -3.7*
CCOC(=O)CCNC(C(=O)OCC)c1ccccc1 (centres undefined) | 94 | 106 | . | 108 | 1 | 0.45
Cc1nc2c(C(=O)NCCC(C)C)c[nH]n2c(=O)c1Cc1ccccc1F | 46 | 102 | . | 12* | . | -1.8
CC(Oc1ccc(Cl)cc1Cl)C(=O)Nc1ccncc1 (centres undefined) | 34* | 83 | 44* | 81 | 1 | 2.4
COc1ccc(C2=NOC(C(=O)NCc3ccco3)C2)cc1 (centres undefined) | 25* | 81 | . | 57 | 1.2 | 0.49
CCN(C)c1ccc(/C=N\n2nnnc2N)cc1 | . | . | 82* | . | 1 | 0.75
COc1cccc(C2=CC(c3cccs3)n3nnnc3N2)c1 (centres undefined) | 15* | 62 | . | 55 | 1.1 | -0.35
COc1ccccc1N1CCN(C(=O)C2c3ccccc3Oc3ccccc32)CC1 | 30* | 58 | 70* | 39 | 0.5 | -1.3
O=[N+]([O-])c1ccc(N=Nc2ccc(O)cc2O)cc1 | 3.2* | 40* | . | 18* | 1.8 | -1.3
